Assay outcomes: PubChem BioAssay, several laboratories
tolC growth inh: E. coli tolC mutant growth inhibition | E. coli BW25113 tolC mutant growth, OD615 | growth inhibition, % at 10 µM (by protocol) | 65,000 tested, 2.2% active | AID 573;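 active means growth inhibition at or above a cutoff equal to the mean over every tested compound plus 3 SD, cut at about 60% in these data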;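 further: growth measured after 20 h incubation at 37 °C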
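Test system: tolC-deleted E. coli BW25113 | Medium: LB with kanamycin 50 µg/mL | Compound dosing: Single concentration, 10 µM final per compound | Schedule: 37 °C, 20 h exposure | Measured by: OD at 615 nm | Evaluation: Percent growth inhibition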
M1 antagonist: M1 muscarinic receptor (rat) antagonism; AID 628; CHO-M1 cells, Fluo-4 calcium, ACh EC80 antagonist mode; stronger effect = lower value; B-score at 10 µM; 64,000 tested, 3.4% active; P08482;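 active means calcium fluorescence response, raw or row-and-column corrected B-score, differing from the plate sample mean either way at a set confidence level, mostly lower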
Target sequence (P08482 whole entry, looked up): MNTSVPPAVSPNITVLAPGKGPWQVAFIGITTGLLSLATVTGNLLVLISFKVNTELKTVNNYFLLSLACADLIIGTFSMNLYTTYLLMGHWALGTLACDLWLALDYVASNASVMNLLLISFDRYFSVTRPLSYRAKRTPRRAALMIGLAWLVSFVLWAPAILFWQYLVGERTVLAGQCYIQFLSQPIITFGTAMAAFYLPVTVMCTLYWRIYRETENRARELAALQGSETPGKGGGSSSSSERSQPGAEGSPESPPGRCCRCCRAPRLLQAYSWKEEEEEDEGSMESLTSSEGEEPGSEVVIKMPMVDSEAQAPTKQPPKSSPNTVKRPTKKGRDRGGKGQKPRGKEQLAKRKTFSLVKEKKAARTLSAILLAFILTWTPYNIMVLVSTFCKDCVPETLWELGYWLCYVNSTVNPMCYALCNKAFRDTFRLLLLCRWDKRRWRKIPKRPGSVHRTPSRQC
BAP1 block: blocks human BAP1 ubiquitin-AMC hydrolysis; Q92560; recombinant BAP1, Ub-AMC hydrolysis fluorescence kinetic; stronger effect = lower value; calls only at 20 µM; 72,000 tested, 0.48% active; AID 436;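 active means activity remaining at or below 50% of control, provided the compound also passes the data quality filters; inactive means the rest, including low values that fail the filters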
E coli WT exp: E. coli BW25113 growth inhibition, expanded screen | OD600 absorbance | growth inhibition, % at 100 µM | 98,000 tested, 0.15% active | AID 710;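 active means growth inhibition above about 50% at one test dose, limit read from the data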;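 further: growth measured after 20 h incubation at 37 °C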
M1 agonist: activates the M1 muscarinic receptor; CHO-M1 cells, Fluo-4 calcium fluorescence, agonist mode; stronger effect = higher value; B-score at 10 µM; 64,000 tested, 3% active;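 active means fluorescence rise, raw or as B-score row- and column-corrected plate score, outside the 99.7% band of its plate's samples, either direction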
Hsp90 block: displaces geldanamycin probe from tumor Hsp90 | P07900 | NCI-N417 lysate Hsp90, Cy3B-geldanamycin FP displacement | inhibition, % at 30 µM | 64,000 tested, 0.35% active;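 active means inhibition above 50%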
M1 antag confirm: confirmation of rat M1 muscarinic receptor antagonists | shares compounds with M1 antagonist | CHO-M1 cells, Fluo-4 calcium, ACh EC80 antagonism; stronger effect = lower value | calcium response (max-min fluorescence) at 10 µM | 1,700 tested, 43% active;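 active means calcium response below the same-plate mean of wells given acetylcholine alone at its 80%-effect dose, minus 3 SD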
mGluR4 antag: acts on human mGluR4 in M1 antagonist selectivity test; shares compounds with M1 antagonist; CHO-mGluR4 calcium flux, Fluo-4 fluorescence, glutamate EC80; stronger effect = lower value; fluorescence response (max-min) at 10 µM; 1,700 tested, 0.9% active;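 active means fluorescence response below the plate's average for near-maximal glutamate wells, less 3 SD of those wells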;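 further: raw unnormalized fluorescence span taken in the window right after glutamate addition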
Numbers stand for hits; - = inactive; . = not tested or not shown. The list is not random: actives were taken first. Their share in the collection is about 5.1%.

SMILES	tolC growth inh	M1 antagonist	BAP1 block	E coli WT exp	M1 agonist	Hsp90 block	M1 antag confirm	mGluR4 antag
CN(C)S(=O)(=O)c1ccc(NC(=O)c2ccc(Br)o2)cc1	.	.	.	-	.	.	.	.
COC(=O)c1ccc(NC(=O)CCN2CCCCC2)cc1	-	-1.3	-	-	-	-	553	-
Cc1cc(=O)n2nc(N3CCC(C(=O)N4CCN(Cc5ccccc5)CC4)CC3)sc2n1	-	-6	-	-	-	-	-	-
CC(C)(C)C(=O)NC1CCN(S(=O)(=O)c2cccc(C(F)(F)F)c2)CC1	-	-	-	-	-	-	.	.
CCOC(=O)C1CCN(S(=O)(=O)c2cccc(-c3cn4ccccc4n3)c2)CC1	-	-3.1	-	-	-	-	-	-
NC(=O)C1(N2CCCCC2)CCN(C(=O)CSc2nc(C(F)(F)F)cc(=O)[nH]2)CC1	-	-3.5	-	-	-	-	-	-
CCCn1c(SCC#N)nc2c(c1=O)C1(CCCC1)Cc1ccccc1-2	-	-	-	-	-	-	.	.
CCCCCn1c(N)nc2c1c(=O)[nH]c(=O)n2C	.	.	-	.	.	.	.	.
CN(C)S(=O)(=O)c1cccc(-c2nnc(SCc3ccc4c(c3)OCCO4)o2)c1	-	-12	.	-	-	-	-	-
CCc1ccc(Cn2nnc(C(=O)Nc3cccc(C)c3)c2N)cc1	-	-	-	-	-	-	.	.
COc1ccc(-c2nnc(SCC(=O)c3ccc(C)o3)o2)cc1	-	-	-	.	-	-	.	.
COc1ccccc1NC(=O)c1c(NC(=O)C(C)C)sc2c1CCCC2	.	.	-	.	.	.	.	.
CCCCn1nnnc1NCc1ccc(N2CCCC2)cc1	-	-3.7	-	-	-	-	-	-
CN1CCCC(OC(=O)c2cc(Br)ccc2Cl)C1 (stereo not given)	-	-6.6	-	-	-	-	412	-
O=C(CSc1ncn[nH]1)N1CCN(c2nnc(-c3ccccc3)c3ccccc23)CC1	-	-2.9	-	-	-	-	497	-
CCCCCC(=O)Nc1ccc(N2CCN(CC)CC2)c(Cl)c1	-	-11	-	-	-	-	46	-
CCOC(=O)c1sc(NC(=O)c2cc(-c3ccc(OC)c(OC)c3)nc3ccccc23)nc1C	.	.	-	.	.	.	.	.
CCCN1Cc2cccc(C(=O)Nc3ccc(N4CCN(CC)CC4)cc3)c2C1=O	-	-1.7	-	.	-	-	354	-
Cc1onc(-c2c(F)cccc2Cl)c1C(=O)N1CCc2ccccc2C1	-	-3.2	-	-	-	-	-	-
COc1cc2nc3c4ccccc4n(C(C)C)c3nc2cc1OC	.	.	-	.	.	.	.	.
CCOc1ccc(N(CC(=O)N2CCN(c3ccccc3)CC2)S(=O)(=O)c2c(C)noc2C)cc1	-	-	-	-	-	-	.	.
CCn1c(SCC(=O)O)nnc1C1CCCCC1	-	-4.7	-	-	-	-	-	-
O=C(Cc1ccc([N+](=O)[O-])cc1)Nc1cccc(NC(=O)Cc2ccc([N+](=O)[O-])cc2)n1	.	.	-	.	.	.	.	.
CCCCNCCCOc1cccc(Cl)c1	-	-4.6	-	-	-2.8	-	-	-
C=CCn1c(N)c(C(=O)Nc2cccc(C)c2)c2nc3ccccc3nc21	.	.	.	-	.	.	.	.
SMILES	tolC growth inh	M1 antagonist	BAP1 block	E coli WT exp	M1 agonist	Hsp90 block	M1 antag confirm	mGluR4 antag
CCCCOC(=O)Nc1ccc(C(=O)OC)cc1	-	-	-	-	-	-	.	.
CSc1nnc2c(n1)OC(c1cccn1C)N(C(C)=O)c1ccccc1-2 (stereo not given)	-	-5.7	-	-	-	-	158	-
S=c1[nH]nc(Cc2ccccc2)n1Cc1ccco1	-	-13	-	-	-	-	52	-
CCOc1ccc(C(=O)CCN2CCCCCC2)cc1	.	-2.5	-	-	-	-	-	-
COc1ccccc1C(NC(=O)C(C)C)c1ccc2cccnc2c1O (stereo not given)	.	.	-	.	.	.	.	.
COC(=O)c1ccc(C2NC(=O)c3c(sc4c3CCN(C)C4)N2)cc1 (stereo not given)	.	.	-	.	.	.	.	.
O=C(Nc1cccc(O)c1)c1ccc(CSc2ccc(Br)cc2)cc1	.	.	-	.	.	.	.	.
Cn1nnnc1SCC(=O)N1c2ccccc2Sc2ccc(Cl)cc21	-	-2.7	-	-	-	-	446	-
Cc1cc(N2CCN(c3ccccn3)CC2)n2c(nc3ccccc32)c1C#N	-	-2.2	-	-	-	-	-	127
COc1ccc(CNC(=O)CSc2nnnn2-c2ccccc2)cc1	-	-4.8	-	-	-	-	-	-
c1ccc(CN2CCC(N3CCN(Cc4ccc5c(c4)OCO5)CC3)CC2)cc1	-	-2.3	-	.	-	-	330	-
COC(=O)/C(C(C)=O)=C(/C=C/C=C/N(C)C)N(C)C	.	.	.	-	.	.	.	.
CCOC(=O)c1cnc2c(Cl)c(Cl)ccc2c1N1CCN(C)CC1	-	-3.1	-	-	-	-	-	-
Cc1[nH]nc(-c2ccc(OCc3cnn(-c4ccccc4)c3)cc2O)c1Oc1ccc(F)cc1	.	.	.	-	.	.	.	.
COc1cc2[nH]c(=O)n(CCC(=O)N3CCN(c4cccc(C)c4C)CC3)c(=O)c2cc1OC	-	-	.	-	-	.	.	.
CCCCn1c(=NC(=O)c2cccnc2)c(C#N)cc2c(=O)n3cccc(C)c3nc21	.	.	.	-	.	.	.	.
CCOc1cc(Br)ccc1S(=O)(=O)N1CC(C)OC(C)C1 (stereo not given)	.	.	.	-	.	.	.	.
COC(=O)c1ccc(OCC(O)CN2CCC(C)CC2)cc1 (stereo not given)	-	-3.5	-	-	-	-	-	-
Cc1nnc(SCC(=O)N2CCN(S(=O)(=O)c3ccccc3)CC2)n1Cc1ccccc1	-	-6.4	-	-	-	-	350	-
CCOC(=O)C1=C(C)NC(=O)NC1c1ccc(N(C)C)cc1 (stereo not given)	-	-	-	-	-	-	.	.
CCC(=O)c1ccc(OCC(O)CN(C)C2CCCCC2)cc1 (stereo not given)	-	-5.5	-	-	-	-	480	-
Cc1ccc(OCCSc2nnc(NC(=O)c3ccco3)s2)cc1	-	-3.6	-	-	-	-	-	-
Cc1nnc(NC(=O)c2ccc(S(=O)(=O)N3CCCCCC3)cc2)o1	-	-	-	-	-	-	.	.
COc1ccc([N+](=O)[O-])cc1NC(=O)c1cccc(F)c1	.	.	-	.	.	.	.	.
CCn1c(=NC(=O)c2ccc(S(=O)(=O)N3CCOCC3)cc2)sc2cccc(OC)c21	-	-1.8	-	-	-	-	-	-
NCCCCCc1nnc(SC/C=C/c2ccccc2)o1	-	-3.6	-	-	-	-	450	-
COC(=O)c1[nH]c2ccc(C)cc2c1NC(=O)CCN1CCN(C2CCCCC2)CC1	-	-12	.	-	-	-	99	-
OC(COCc1ccco1)CN1CCN(C(c2ccccc2)c2ccccc2)CC1 (stereo not given)	-	-17	-	-	-	-	123	-
